Data set [1] concerns NFS-60. Put plainly: Induction of apoptosis in mouse NFS60 cells assessed as early apoptotic cells at IC50 incubated for 72 hrs by annexin V/propidium iodide staining based flow cytometry (reference value: 0.02 +/- 0.01%). Format: functional. (In general: In flow cytometry, cells or beads pass a laser one at a time.)
Data set [2] relates to HepG2. Put plainly: Induction of apoptosis in human HepG2 cells assessed as necrotic cells level at IC50 incubated for 72 hrs by annexin V/propidium iodide staining based flow cytometry (reference value: 0.87%). Format: functional.
Data set [3] concerns NFS-60. Nature of the data set: Cytotoxicity against mouse NFS60 cells assessed as cell growth inhibition incubated for 72 hrs by MTT assay. Format: functional, cell-based. Conditions: NFS-60, 72 h. An outline of the steps: (§1)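 Cells grown in RPMI-1640 with 10% FBS and seeded at 5×10^3 per well. After 24 h, serial concentrations given for 72 h at 37°C, 5% CO2. Then 5 mg/mL MTT stock added for 3 h, formazan dissolved in DMSO, A570 read. IC50 calculated from the curves.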
(Tetrazolium assays rely on reduction of a dye to a coloured formazan, in cell work by metabolically active cells.)

For data set [4], the system named is HepG2. Nature of the data set: Induction of apoptosis in human HepG2 cells assessed as caspase 3/7 activity using DEVD aminoluciferin as substrate at IC50 after 24 hrs by fluorescence assay relative to control. In kind it is functional. An outline of the steps: (§2)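 Caspase 3/7 activation measured with Caspase-Glo 3/7 kit using a luminogenic caspase-cleavable substrate. […] Reported as percent activation, mean ± SEM.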

Data set [5] deals with MCF7. Put plainly: Induction of apoptosis in human MCF7 cells assessed as late apoptotic cells level at IC50 incubated for 72 hrs by annexin V/propidium iodide staining based flow cytometry (reference value: 0.01%). In kind it is functional.
The test system of data set [6] is HepG2. Nature of the data set: Induction of apoptosis in human HepG2 cells assessed as late apoptotic cells at IC50 incubated for 72 hrs by annexin V/propidium iodide staining based flow cytometry (reference value: 0.1 +/- 0.001%). In kind it is functional.
In data set [7] the test system is NFS-60. Nature of the data set: Induction of apoptosis in mouse NFS60 cells assessed as necrotic cells level at IC50 incubated for 72 hrs by annexin V/propidium iodide staining based flow cytometry (reference value: 0.01%). Format: functional.
Data set [8] relates to HepG2. Nature of the data set: Induction of apoptosis in human HepG2 cells assessed as early apoptotic cells at IC50 incubated for 72 hrs by annexin V/propidium iodide staining based flow cytometry (reference value: 0.78 +/- 0.09%). Format: functional.
Data set [9] relates to MCF7. Nature of the data set: Induction of apoptosis in human MCF7 cells assessed as late apoptotic cells at IC50 incubated for 72 hrs by annexin V/propidium iodide staining based flow cytometry (reference value: 0.01 +/- 0.001%). Format: functional.
Data set [10] has as its system HepG2. Put plainly: Cytotoxicity against human HepG2 cells assessed as cell growth inhibition incubated for 72 hrs by MTT assay. Format: functional, cell-based. Conditions: HepG2, 72 h. An outline of the steps: as §1
Data set [11] relates to NFS-60. Put plainly: Induction of apoptosis in mouse NFS60 cells assessed as late apoptotic cells at IC50 incubated for 72 hrs by annexin V/propidium iodide staining based flow cytometry (reference value: 0.015 +/- 0.01%).
The subject of data set [12] is HepG2. Nature of the data set: Induction of apoptosis in human HepG2 cells assessed as total apoptotic cells at IC50 incubated for 72 hrs by annexin V/propidium iodide staining based flow cytometry (reference value: 0.169 +/- 0.02%). Format: functional.
For data set [13], the system named is NFS-60. Nature of the data set: Induction of apoptosis in mouse NFS60 cells assessed as early apoptotic cells level at IC50 incubated for 72 hrs by annexin V/propidium iodide staining based flow cytometry (reference value: 0.46%). In kind it is functional.
Data set [14] relates to NFS-60. Put plainly: Induction of apoptosis in mouse NFS60 cells assessed as viable cells level at IC50 incubated for 72 hrs by annexin V/propidium iodide staining based flow cytometry (reference value: 99.52%). Format: functional.
Data set [15] deals with MCF7. Put plainly: Induction of apoptosis in human MCF7 cells assessed as early apoptotic cells level at IC50 incubated for 72 hrs by annexin V/propidium iodide staining based flow cytometry (reference value: 0.01%). Format: functional.
Data set [16] concerns HepG2. Put plainly: Induction of apoptosis in human HepG2 cells assessed as early apoptotic cells level at IC50 incubated for 72 hrs by annexin V/propidium iodide staining based flow cytometry (reference value: 0.05%). Format: functional.
Data set [17] relates to NFS-60. Nature of the data set: Induction of apoptosis in mouse NFS60 cells assessed as total apoptotic cells at IC50 incubated for 72 hrs by annexin V/propidium iodide staining based flow cytometry (reference value: 0.495 +/- 0.01%). Format: functional.
In data set [18] the test system is MCF7. Nature of the data set: Induction of apoptosis in human MCF7 cells assessed as caspase 3/7 activity using DEVD aminoluciferin as substrate at IC50 after 24 hrs […] relative to control. In kind it is functional. Put shortly:
as §2

Data set [19] concerns MCF7. Nature of the data set: Induction of apoptosis in human MCF7 cells assessed as early apoptotic cells at IC50 incubated for 72 hrs by annexin V/propidium iodide staining based flow cytometry (reference value: 0.47 +/- 0.01%). In kind it is functional.
In data set [20] the test system is NFS-60. Nature of the data set: Induction of apoptosis in mouse NFS60 cells assessed as late apoptotic cells level at IC50 incubated for 72 hrs by annexin V/propidium iodide staining based flow cytometry (reference value: 0.01%). Format: functional.
Data set [21] relates to MCF7. Nature of the data set: Induction of apoptosis in human MCF7 cells assessed as total apoptotic cells at IC50 incubated for 72 hrs by annexin V/propidium iodide staining based flow cytometry (reference value: 0.48 +/- 0.01%). In kind it is functional.
Data set [22] relates to HepG2. Nature of the data set: Induction of apoptosis in human HepG2 cells assessed as viable cells level at IC50 incubated for 72 hrs by annexin V/propidium iodide staining based flow cytometry (reference value: 98.97%). In kind it is functional.
In data set [23] the test system is NFS-60. Put plainly: Induction of apoptosis in mouse NFS60 cells assessed as caspase 3/7 activity using DEVD aminoluciferin as substrate at IC50 after 24 hrs […] relative to control. In kind it is functional. An outline of the steps:
as §2

Data set [24] deals with MCF7. Put plainly: Induction of apoptosis in human MCF7 cells assessed as viable cells level at IC50 incubated for 72 hrs by annexin V/propidium iodide staining based flow cytometry (reference value: 99.5%). In kind it is functional.
The test system of the next data set is WI-38. Nature of the data set: Cytotoxicity against human WI38 cells assessed as cell growth inhibition incubated for 72 hrs by MTT assay. Conditions: for IC50: Homo sapiens, WI-38, 72 h; for EC100: human, wi-38, 72 h. In kind it is cell-based. An outline of the steps:
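Wi-38 fibroblasts grown in DMEM with 10% FBS and seeded at 5×10^3 per well. Attachment 24 h, then serial concentrations for 72 h at 37°C, 5% CO2. MTT stock (5 mg/mL) added for 3 h at 37°C, DMSO solubilization, absorbance at 570 nm. IC50 estimated.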

Data set [25] relates to MCF7. Put plainly: Induction of apoptosis in human MCF7 cells assessed as necrotic cells level at IC50 incubated for 72 hrs by annexin V/propidium iodide staining based flow cytometry (reference value: 0.48%). Format: functional.
Data set [26] deals with HepG2. Put plainly: Induction of apoptosis in human HepG2 cells assessed as late apoptotic cells level at IC50 incubated for 72 hrs by annexin V/propidium iodide staining based flow cytometry (reference value: 0.1%). In kind it is functional.
Data set [27] can be described thus: Selectivity index, ratio of IC50 for human WI38 cells to IC50 for mouse NFS60 cells. An outline of the steps:
(§3)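 SI calculated as IC50 on normal Wi-38 fibroblasts divided by IC50 on the cancer cell line. Both came from 72 h MTT assays.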

Data set [28] relates to Candida albicans. Put plainly: Antimicrobial activity against Candida albicans ATCC 90028 incubated for 24 hrs by microdilution assay. In kind it is functional. Put shortly: (§4)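 Two-fold serial dilutions of test solutions made in Mueller Hinton broth and inoculated. Incubated at 37°C for 24 h. MIC taken as the lowest concentration with no growth. Ciprofloxacin is the antibacterial reference, fluconazole the antifungal one, and DMSO the blank.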
A general note: In broth dilution the organism is exposed to a series of concentrations in liquid medium.

The test system of another data set is Pseudomonas aeruginosa. Nature of the data set: Antimicrobial activity against Pseudomonas aeruginosa ATCC 27853 incubated for 24 hrs by agar well diffusion assay. In kind it is functional. Put shortly:
(§5)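 Nutrient agar spread with 100 µL inoculum: bacteria at 1×10^8 CFU/mL, fungi at 1×10^6 CFU/mL. 10 mm wells loaded with 100 µL of compound in DMSO (final 1 mg/mL). Bacteria incubated 24 h at 37 °C, fungi 48 h at 28 °C. Inhibition zones measured in mm. Ciprofloxacin and fluconazole standards at 1 mg/mL, DMSO negative control.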

The test system of data set [29] is Candida albicans. Put plainly: Antimicrobial activity against Candida albicans ATCC 90028 incubated for 48 hrs by agar well diffusion assay. In kind it is functional. Put shortly:
as §5

The test system of a further data set is Enterococcus faecalis. Nature of the data set: Antimicrobial activity against Enterococcus faecalis ATCC 29212 incubated for 24 hrs by agar well diffusion assay. Format: functional. An outline of the steps:
as §5

Data set [30] has as its system MCF7. Put plainly: Cytotoxicity against human MCF7 cells assessed as cell growth inhibition incubated for 72 hrs by MTT assay. In kind it is functional, cell-based. Conditions: MCF7, 72 h. Put shortly: as §1
For data set [31], the system named is Staphylococcus aureus. Put plainly: Antimicrobial activity against Staphylococcus aureus ATCC 25923 incubated for 24 hrs by microdilution assay. In kind it is functional. Put shortly:
as §4

Data set [32] deals with Escherichia coli. Nature of the data set: Antimicrobial activity against Escherichia coli ATCC 25922 incubated for 24 hrs by agar well diffusion assay. In kind it is functional. Put shortly: as §5
Data set [33] has as its system MCF7. Nature of the data set: Potency index, ratio of doxorubicin IC50 to test compound IC50 against human MCF7 cells. In kind it is functional.
In data set [34] the test system is Staphylococcus aureus. Nature of the data set: Antimicrobial activity against Staphylococcus aureus ATCC 25923 incubated for 24 hrs by agar well diffusion assay. In kind it is functional. An outline of the steps:
as §5

Data set [35] in a line: Selectivity index, ratio of IC50 for human WI38 cells to IC50 for human MCF7 cells. Conditions: WI38 cells versus MCF7 cells, read-out: Ratio IC50. Format: toxicity. An outline of the steps: as §3
Data set [36] can be described thus: Selectivity index, ratio of IC50 for human WI38 cells to IC50 for human HepG2 cells. Format: toxicity. Conditions: WI38 cells versus HepG2 cells, read-out: Ratio IC50. An outline of the steps: as §3
In data set [37] the test system is Escherichia coli. Nature of the data set: Antimicrobial activity against Escherichia coli ATCC 25922 incubated for 24 hrs by microdilution assay. Format: functional. Conditions: ATCC 25922, 24 h. An outline of the steps:
as §4

Values after ≈ are worked out from the molar mass of the structure shown. Active and inactive are the calls of the source. The calls are words filed in the database; no cut-off is given here.

The text below walks through data of ChEMBL document CHEMBL4390662, “Design, synthesis and biological evaluation of novel α-acyloxy carboxamides via Passerini reaction as caspase 3/7 activators” (Eur J Med Chem, 2019).

Usually IC50 stands for the concentration that inhibits the measured activity by half. As usually defined, the MIC is the least concentration at which growth counts as inhibited.

Consider `COc1cccc2c1C(=O)c1c(O)c3c(c(O)c1C2=O)C[C@@](O)(C(=O)CO)C[C@@H]3O[C@H]1C[C@H](N)[C@H](O)[C@H](C)O1` [DOXORUBICIN], for which the Activity with NFS-60 [1] stood at 11.379%; in the data set on HepG2 [2], 11.94%; with HepG2 [4], 48.09%; with MCF7 [5] it was 18.78%; in the data set on HepG2 [6], 25.49%; with NFS-60 [7], 12.76%. For the same compound, the Activity with HepG2 [8] was determined as 10.59%; in the data set on MCF7 [9], 20.445%; with NFS-60 [11], 23.215%; in the data set on HepG2 [12], 36.08%; in the data set on NFS-60 [13], 7.27%; with NFS-60 [14], 58.34%. For the same compound, the Activity is on record as 5.92% with MCF7 [15]; 10.54% with HepG2 [16]; 34.595% in the data set on NFS-60 [17]; 42.94% in the data set with MCF7 [18]; 13.53% in the data set with MCF7 [19]; 21.62% in the data set with NFS-60 [20]. Also, the Activity with MCF7 [21] is given as 33.974%; in the data set with HepG2 [22], 53.61%; in the data set with NFS-60 [23], 45.39%; in the data set with MCF7 [24], 60.42%; with MCF7 [25] it was 14.88%; in the data set on HepG2 [26], 23.91%. Further, the half-maximal inhibitory concentration (IC50) is 13 nM with NFS-60 [3], 10 nM in the data set with HepG2 [10] and 26.6 nM in the data set on WI-38. For the same compound, the EC100 with WI-38 amounted to 0.0121 µM.

On to `O=C1OC2(CCCCC2)C(=O)N1c1ccc([N+](=O)[O-])cc1`, for which the “Ratio IC50” value is 3.897 in data set [27] and 2 - 4 in the data set on MCF7 [33]. The MIC result with Candida albicans [28] and in the data set with Staphylococcus aureus [31] was “inactive” in each case. Besides, the concentration for half-maximal inhibition (IC50) is 8.98 nM with NFS-60 [3], 9.4 nM in the data set with HepG2 [10], 6.5 nM in the data set on MCF7 [30] and 35 nM in the data set on WI-38. For the same compound, the “diameter of the inhibition zone (DIZ)” value in the data set on Pseudomonas aeruginosa and in the data set on Escherichia coli [32] was 15 mm throughout. Also, the “diameter of the inhibition zone (DIZ)” value with Candida albicans [29], in the data set with Enterococcus faecalis and in the data set on Staphylococcus aureus [34] was “inactive” throughout. For the same compound, the selectivity ratio is 5.38 in data set [35] and 3.72 in [36]. In addition, in the data set on WI-38, the EC100 came out at 0.006 µM. Moreover, the minimal inhibitory concentration (MIC) with Escherichia coli [37] is 3.53 mM (≈ 1020 µg/mL).
